ChEMBL document CHEMBL1649314, “Experimental murine scedosporiosis: histopathology and azole treatment” (2010)
Values after ≈ are worked out from the molar mass of the structure shown. Active and inactive are the calls of the source. The rule behind the calls is not given here.

Key:
Scedosporium aurantiacum [1] = test: Antifungal activity against Scedosporium aurantiacum CBS 116910 infected in immunosuppressed OF1 mouse assessed as reduction in kidney fungal burden at 10 mg/kg, po BID administered 24 hrs postinfection for 10 days measured after 20 days; format: functional, organism-based; parameters: dose 10 mg/kg
Scedosporium apiospermum [2] = test: Antifungal activity against Scedosporium apiospermum CBS 117407 infected in immunosuppressed OF1 mouse assessed as reduction in kidney fungal burden at 10 mg/kg, po BID administered 24 hrs postinfection for 10 days measured after 20 days; format: functional, organism-based; parameters: dose 10 mg/kg
Scedosporium apiospermum [3] = test: Antifungal activity against Scedosporium apiospermum CBS 117407 infected in immunosuppressed OF1 mouse assessed as prolonged survival of mouse at 20 mg/kg, po BID administered 24 hrs postinfection for 10 days measured after 20 days; format: functional, organism-based; parameters: dose 20 mg/kg
Procedure, shortened: (§1)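 Male OF1 mice, groups of 10, immunosuppressed 1 day before infection with cyclophosphamide 200 mg/kg i.p. plus 5-fluorouracil 150 mg/kg i.v. Infected i.v. via tail vein with 1 × 10^4 CFU in 0.2 ml saline. Oral treatment began 24 h post-challenge for 10 days. Mice checked daily for 20 days. Survival by Kaplan-Meier, compared by log rank test.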

Scedosporium aurantiacum [4] = test: Antifungal activity against Scedosporium aurantiacum CBS 116910 infected in immunosuppressed OF1 mouse assessed as reduction in brain fungal burden at 20 mg/kg, po BID administered 24 hrs postinfection for 10 days measured after 20 days; format: functional, organism-based; parameters: dose 20 mg/kg
Scedosporium apiospermum [5] = test: Antifungal activity against Scedosporium apiospermum IHEM 14464 infected in immunosuppressed OF1 mouse assessed as reduction in kidney fungal burden at 20 mg/kg, po BID administered 24 hrs postinfection for 10 days measured after 20 days; format: functional, organism-based; parameters: dose 20 mg/kg
Scedosporium aurantiacum [6] = test: Antifungal activity against Scedosporium aurantiacum IHEM 15458 infected in immunosuppressed OF1 mouse assessed as reduction in kidney fungal burden at 10 mg/kg, po BID administered 24 hrs postinfection for 10 days measured after 20 days; format: functional, organism-based; parameters: dose 10 mg/kg
Scedosporium boydii [7] = test: Antifungal activity against Scedosporium boydii FMR 8627 by broth dilution method; format: functional
Scedosporium boydii [8] = test: Antifungal activity against Scedosporium boydii FMR 8627 infected in immunosuppressed OF1 mouse assessed as reduction in kidney fungal burden at 20 mg/kg, po BID administered 24 hrs postinfection for 10 days measured after 20 days; format: functional, organism-based; parameters: dose 20 mg/kg
Scedosporium boydii [9] = test: Antifungal activity against Scedosporium boydii FMR 6694 infected in immunosuppressed OF1 mouse assessed as prolonged survival of mouse at 10 mg/kg, po BID administered 24 hrs postinfection for 10 days measured after 20 days; format: functional, organism-based; parameters: dose 10 mg/kg; procedure, shortened: as §1
Scedosporium aurantiacum [10] = test: Antifungal activity against Scedosporium aurantiacum CBS 116910 infected in immunosuppressed OF1 mouse assessed as reduction in kidney fungal burden at 20 mg/kg, po BID administered 24 hrs postinfection for 10 days measured after 20 days; format: functional, organism-based; parameters: dose 20 mg/kg
[11] = Antifungal activity against Scedosporium aurantiacum CBS 116910 infected in immunosuppressed OF1 mouse assessed as prolonged survival of mouse at 10 mg/kg, po BID administered 24 hrs postinfection for 10 days measured after 20 days; format: functional, organism-based; parameters: dose 10 mg/kg; procedure, shortened: as §1
Scedosporium apiospermum [12] = test: Antifungal activity against Scedosporium apiospermum IHEM 14464 infected in immunosuppressed OF1 mouse assessed as reduction in brain fungal burden at 20 mg/kg, po BID administered 24 hrs postinfection for 10 days measured after 20 days; format: functional, organism-based; parameters: dose 20 mg/kg
Scedosporium apiospermum [13] = test: Antifungal activity against Scedosporium apiospermum CBS 117407 by broth dilution method; format: functional
[14] = Antifungal activity against Scedosporium aurantiacum CBS 116910 by broth dilution method; format: functional
[15] = Antifungal activity against Scedosporium aurantiacum IHEM 15458 infected in immunosuppressed OF1 mouse assessed as prolonged survival of mouse at 10 mg/kg, po BID administered 24 hrs postinfection for 10 days measured after 20 days; format: functional, organism-based; parameters: dose 10 mg/kg; procedure, shortened: as §1

## CC[C@@H]([C@H](C)O)n1ncn(-c2ccc(N3CCN(c4ccc(OC[C@@H]5CO[C@@](Cn6cncn6)(c6ccc(F)cc6F)C5)cc4)CC3)cc2)c1=O [POSACONAZOLE]
Scedosporium aurantiacum [1]
  Activity: Active
Scedosporium apiospermum [2]
  Activity: Active
Scedosporium apiospermum [3]
  Activity: Active
Scedosporium aurantiacum [4]
  Activity: Active
Scedosporium apiospermum [5]
  Activity: Active
Scedosporium aurantiacum [6]
  Activity: Active
Scedosporium boydii [7]
  MIC: 1 µg/mL (≈ 1.43 µM)
Scedosporium boydii [8]
  Activity: Active
Scedosporium boydii [9]
  Activity: Active
Scedosporium aurantiacum [10]
  Activity: Active
[11]
  Activity: Active
Scedosporium apiospermum [12]
  Activity: Active
Scedosporium apiospermum [13]
  MIC: 1 µg/mL (≈ 1.43 µM)
[14]
  MIC: 32 µg/mL (≈ 45.7 µM)
[15]
  Activity: Active
